Source: article PMC8547165 (Environmental science & technology, 2021)

Assays:
[1] = QAC levels in human blood; assay type: in vivo; details: human serum, n = 111; for Median concentration: non-detects = 1/2 MDL
[2] = Hepatic clearance in vitro-in vivo extrapolation; design: species or system human; details: IVIVE
Outline: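 Human liver microsomes (1 mg/mL) in 50 mM phosphate pH 7.4 with 3 mM MgCl2, 0.5 uM substrate, 0.5% DMSO, NADPH-generating system, 37 °C, triplicate, stopped at 0–3 h; depletion fitted mono-exponentially for CLin vitro. Unbound fraction from NSB-corrected serum ultrafiltration and 60-min blood/serum ratio. Scaled by 34 mg microsomal protein/g liver, hepatic blood flow 42.6 mL/h/g liver.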

| Compound | Maximum concentration ([1]; before COVID-19 (2019)) [ng/mL] | Minimum concentration ([1]; before COVID-19 (2019)) | Median concentration ([1]; before COVID-19 (2019)) | Maximum concentration ([1]; during COVID-19 (2020)) [ng/mL] | Minimum concentration ([1]; during COVID-19 (2020)) | Median concentration ([1]; during COVID-19 (2020)) | Fold lower CLinvivo than C14- and C16-ATMACs [2] |
| --- | --- | --- | --- | --- | --- | --- | --- |
| CCCCCCCC[N+](C)(C)Cc1ccccc1 [C8-BAC] | 0.196 | <MDL | <MDL | 0.433 | <MDL | 0.055 ng/mL | – |
| CCCCCCCC[N+](C)(C)CCCCCCCC [C8-DDAC] | 0.447 | <MDL | <MDL | 0.219 | <MDL | <MDL | – |
| CCCCCCCCCC[N+](C)(C)Cc1ccccc1 [C10-BAC] | 0.166 | <MDL | <MDL | 1.45 | <MDL | <MDL | – |
| CCCCCCCCCC[N+](C)(C)CCCCCCCCCC [C10-DDAC] | 0.206 | <MDL | <MDL | 0.620 | <MDL | 0.089 ng/mL | – |
| CCCCCCCCCCCC[N+](C)(C)C [C12-ATMAC] | 8.55 | <MDL | 0.981 ng/mL | 6.84 | <MDL | 0.612 ng/mL | 2-4 times |
| CCCCCCCCCCCC[N+](C)(C)Cc1ccccc1 [C12-BAC] | 1.40 | <MDL | 0.289 ng/mL | 22.1 | <MDL | 0.634 ng/mL | – |
| CCCCCCCCCCCCCC[N+](C)(C)C [C14-ATMAC] | 1.86 | <MDL | 0.667 ng/mL | 3.75 | <MDL | 0.929 ng/mL | – |
| CCCCCCCCCCCCCC[N+](C)(C)Cc1ccccc1 [C14-BAC] | 2.36 | <MDL | 0.490 ng/mL | 40.1 | <MDL | 1.14 ng/mL | – |
| CCCCCCCCCCCCCC[N+](C)(C)CCCCCCCCCCCCCC [C14-DDAC] | 0.522 | <MDL | <MDL | 0.795 | <MDL | <MDL | – |
| CCCCCCCCCCCCCCCC[N+](C)(C)C [C16-ATMAC] | 5.65 | <MDL | <MDL | 3.53 | <MDL | 0.966 ng/mL | – |
| CCCCCCCCCCCCCCCC[N+](C)(C)Cc1ccccc1 [C16-BAC] | 0.800 | <MDL | 0.080 ng/mL | 16.4 | <MDL | 0.346 ng/mL | – |
| CCCCCCCCCCCCCCCC[N+](C)(C)CCCCCCCCCCCCCCCC [C16-DDAC] | 0.142 | <MDL | <MDL | 0.576 | <MDL | <MDL | – |
| CCCCCCCCCCCCCCCCCC[N+](C)(C)C [C18-ATMAC] | 0.171 | <MDL | <MDL | 3.62 | <MDL | <MDL | – |
| CCCCCCCCCCCCCCCCCC[N+](C)(C)Cc1ccccc1 [C18-BAC] | 2.14 | <MDL | <MDL | 1.41 | <MDL | 0.180 ng/mL | – |
| CCCCCCCCCCCCCCCCCC[N+](C)(C)CCCCCCCCCCCCCCCCCC [C18-DDAC] | 5.77 | <MDL | <MDL | 5.35 | <MDL | <MDL | – |
